Laboratory results taken from ChEMBL document CHEMBL3588761, “Design, synthesis and characterization of dual inhibitors against new targets FabG4 and HtdX of Mycobacterium tuberculosis” (Eur J Med Chem, 2015).
Activity calls are given as the source filed them. The rule behind the calls is not given here.

Experiments:
[1] = Inhibition of Mycobacterium tuberculosis FabG4 assessed as reduction in NADH to NAD+ conversion using acetoacetyl-CoA substrate by UV-visible spectrophotometry
Procedure, shortened: (§1)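 50 mM HEPES pH 7.4 at 25 °C with 1 µM FabG4, 0.2 mM β-NADH, 0.5 mM acetoacetyl-CoA and 5% methanol. Started with substrate; A340 decrease read every 2 min. IC50 taken graphically from dose-response plots. Mode found by varying NADH at three inhibitor levels, using Lineweaver-Burk plots.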

[2] = Inhibition of Mycobacterium tuberculosis HtdX using crotonoyl-CoA substrate by UV-visible spectrophotometry
Procedure, shortened: (§2)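 50 mM HEPES pH 7.5 with 100 mM NaCl at 25 °C, containing 100 nM HtdX, 10 µM crotonoyl-CoA and 5% methanol. Started with substrate; A263 decrease read every 2 min. IC50 taken graphically from dose-response plots. Mode found by varying crotonoyl-CoA at three inhibitor levels, using Lineweaver-Burk plots.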

[3] = tested on: Mycolicibacterium smegmatis; assay: Antimycobacterial activity against Mycobacterium smegmatis str. MC2 155 assessed as inhibition of microbial growth incubated for 24 hrs by REMA method; format: functional; details: str. MC2 155, 24 h
Procedure, shortened: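 M. smegmatis mc2155 grown in 7H9 broth with 0.2% glycerol and 0.05% Tween 80 at 37 °C, 120 rpm, to mid-log (OD595 ~0.5). Diluted to OD595 0.0005 and exposed to drug for 24 h at 37 °C. Then 0.02% resazurin added for 40 min. MIC is the lowest concentration preventing the blue-to-pink change. Two repeats, averaged.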

[4] = tested on: Mycolicibacterium smegmatis; assay: Inhibition of biofilm formation of Mycobacterium smegmatis str. MC2 155 at 20 ug/ml incubated at 37 degC without shaking for 4 weeks; format: functional; details: str. MC2 155, 672 h
Procedure, shortened: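 M. smegmatis mc2155 planktonic culture inoculated at 1% into Sauton's minimal medium without Tween-80. Inhibitor at 5, 10, 20, 50 and 100 µg/mL, with a no-inhibitor control. Plates sealed and held static at 37 °C for 4 weeks; biofilm formation assessed visually.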

[5] = Drug metabolism in culture media assessed as isoniazid release in presence of Mycobacterium smegmatis str. MC2 155 incubated for 24 hrs by HPLC method; format: physicochemical
Procedure, shortened: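 Compound incubated in culture medium with M. smegmatis for 24 h. Culture then lyophilised, redissolved and run on HPLC (100% methanol eluent, 1.2 mL/min), checking for an isoniazid peak.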

[6] = tested on: Mycobacterium tuberculosis; assay: Induction of changes in secondary structure of Mycobacterium tuberculosis FabG4 assessed as turns level at 50 uM by CD spectroscopy (reference value: 34.6%)
[7] = tested on: Mycobacterium tuberculosis; assay: Induction of changes in secondary structure of Mycobacterium tuberculosis FabG4 assessed as unordered level at 50 uM by CD spectroscopy (reference value: 33.5%)
[8] = tested on: Mycobacterium tuberculosis; assay: Binding affinity to Mycobacterium tuberculosis FabG4 assessed as first binding constant at 25 degC by isothermal titration calorimetry
Procedure, shortened: (§3)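 FabG4 at 4.5 µM in 50 mM HEPES pH 7.4 in the cell, titrated at 25 °C with 500 µM ligand in 5% methanol-buffer (0.4 µL then 19 × 2 µL, 120 s spacing). Buffer-ligand reference titration subtracted. Two sequential binding events, per monomer of the homodimer.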

[9] = tested on: Mycobacterium tuberculosis; assay: Competitive inhibition of Mycobacterium tuberculosis FabG4 assessed as reduction in NADH to NAD+ conversion using acetoacetyl-CoA substrate and varying NADH levels by UV-visible spectrophotometry; procedure, shortened: as §1
[10] = tested on: Mycobacterium tuberculosis; assay: Induction of changes in secondary structure of Mycobacterium tuberculosis FabG4 assessed as helix level at 50 uM by CD spectroscopy (reference value: 25.9%)
[11] = tested on: Mycobacterium tuberculosis; assay: Binding affinity to Mycobacterium tuberculosis FabG4 assessed as second binding constant at 25 degC by isothermal titration calorimetry; procedure, shortened: as §3
[12] = tested on: Mycobacterium tuberculosis; assay: Induction of changes in secondary structure of Mycobacterium tuberculosis FabG4 assessed as beta-sheet level at 50 uM by CD spectroscopy (reference value: 6%)
[13] = tested on: Mycobacterium tuberculosis; assay: Induction of changes in secondary structure of Mycobacterium tuberculosis HtdX assessed as turns level at 50 uM by CD spectroscopy (reference value: 12.6%)
[14] = tested on: Mycobacterium tuberculosis; assay: Induction of changes in secondary structure of Mycobacterium tuberculosis HtdX assessed as beta-sheet level at 50 uM by CD spectroscopy (reference value: 40.1%)
[15] = tested on: Mycobacterium tuberculosis; assay: Binding affinity to Mycobacterium tuberculosis HtdX assessed as binding constant at 25 degC by isothermal titration calorimetry
Procedure, shortened: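 HtdX at 10 µM in 50 mM HEPES pH 7.5 with 100 mM NaCl in the cell, titrated at 25 °C with 500 µM ligand in 5% methanol-buffer (0.4 µL then 19 × 2 µL). Buffer-ligand reference subtracted. Isotherm fitted to a one-site model.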

[16] = tested on: Mycobacterium tuberculosis; assay: Induction of changes in secondary structure of Mycobacterium tuberculosis HtdX assessed as helix level at 50 uM by CD spectroscopy (reference value: 12.2%)
[17] = tested on: Mycobacterium tuberculosis; assay: Competitive inhibition of Mycobacterium tuberculosis HtdX using varying crotonoyl-CoA substrate by UV-visible spectrophotometry; procedure, shortened: as §2
[18] = tested on: Mycobacterium tuberculosis; assay: Induction of changes in secondary structure of Mycobacterium tuberculosis HtdX assessed as unordered level at 50 uM by CD spectroscopy (reference value: 35.2%)

O=C(NNC(=O)[C@@H]1C(=O)N(c2ccccc2)[C@H]1c1ccco1)c1ccncc1 (relative stereo)
IC50 ([1]; read-out: IC50): 27.6 µM | IC50 ([2]; read-out: IC50): 17.6 µM | MIC [3]: 15 µg/mL

O=C(NNC(=O)[C@@H]1C(=O)N(c2ccccc2)[C@H]1c1ccncc1)c1ccncc1 (relative stereo)
IC50 ([1]; read-out: IC50): 15.2 µM | inhibition at 20 µg/mL [4]: 100% | Drug metabolism [5]: metabolite_notdetected | Activity [6]: 29.8% | IC50 ([2]; read-out: IC50): 22.3 µM | MIC [3]: 15 µg/mL | Activity [7]: 34.4% | K [8]: 2.98 ×10⁵ /M | inhibition [9]: Active | Activity [10]: 30% | K [11]: 1.15 ×10³ /M | Activity [12]: 5.7%

O=C1[C@@H](CO)[C@H](c2ccncc2)N1c1ccccc1 (relative stereo)
IC50 ([1]; read-out: IC50): 666 µM | IC50 [2]: Not Active

O=C(NNC(=O)[C@@H]1C(=O)N(c2ccccc2)[C@H]1c1ccncc1)c1ccccc1 (relative stereo)
IC50 ([1]; read-out: IC50): 39.9 µM | IC50 [2]: Not Active

O=C(NNC(=O)[C@@H]1C(=O)N(c2ccccc2)[C@H]1c1cccs1)c1ccncc1 (relative stereo)
IC50 ([1]; read-out: IC50): 26.1 µM | IC50 ([2]; read-out: IC50): 10.3 µM | Activity [13]: 2.6% | Activity [14]: 50.6% | MIC [3]: 20 µg/mL | K [15]: 4.21 ×10⁵ /M | Activity [16]: 11.1% | inhibition [17]: Active | Activity [18]: 35.7%

O=C(O)[C@@H]1C(=O)N(c2ccccc2)[C@H]1c1ccco1 (relative stereo)
IC50 [1]: Not Active | IC50 [2]: Not Active

O=C(O)[C@@H]1C(=O)N(c2ccccc2)[C@H]1c1ccncc1 (relative stereo)
IC50 ([1]; read-out: IC50): 64.3 µM | IC50 [2]: Not Active

O=C(O)[C@@H]1C(=O)N(c2ccccc2)[C@H]1c1cccs1 (relative stereo)
IC50 [1]: Not Active | IC50 [2]: Not Active

NNC(=O)c1ccncc1 [ISONIAZID]
MIC [3]: 10 µg/mL
